Active and inactive are the calls of the source. No cut-off for these calls is given here.
How the values were obtained:
Assay type in all cases: cell-based
[1] = tested on: Cystic fibrosis transmembrane conductance regulator (Homo sapiens), P13569 [F508del]; assay: Potentiation of CFTR F508 deletion mutant (unknown origin) expressed in CFBE41o- cells coexpressing HS-YFP assessed as increase in halide influx measuring HS-YFP quenching measured after acute treatment at 10 uM after 24 hrs in presence of forskolin and CFTR inhibitor-172 by fluorescent method
[2] = tested on: Cystic fibrosis transmembrane conductance regulator (Homo sapiens), P13569 [F508del]; assay: Potentiation of CFTR F508del mutant (unknown origin) expressed in human CFBE41o- cells co-expressing HS-YFP assessed as increase in halide influx measuring HS-YFP quenching measured after acute treatment at 2 to 20 uM for 20 mins in presence of forskolin by fluorescent method; settings: filed as opener, dose microM 2-20, time 20.0 min
Outline: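 CFBE41o- cells stably co-expressing F508del-CFTR and HS-YFP were held 24 h at 32°C to rescue mutant trafficking. Cells were then acutely treated with compound (2 and 20 μM) plus forskolin (20 μM). Controls were forskolin alone and forskolin plus VX-770 (1 μM). Halide influx was read as the HS-YFP quenching rate.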

[3] = tested on: Cystic fibrosis transmembrane conductance regulator (Homo sapiens), P13569 [F508del]; assay: (§1) Potentiation of CFTR F508 deletion mutant (unknown origin) expressed in CFBE41o- cells coexpressing HS-YFP assessed as increase in iodide influx measuring HS-YFP quenching incubated for 20 mins in presence of forskolin by fluorescent method; settings: filed as opener
[4] = target: Cystic fibrosis transmembrane conductance regulator (Homo sapiens, UniProt P13569, F508DEL); assay: as §1
[5] = tested on: Cystic fibrosis transmembrane conductance regulator (Homo sapiens), P13569 [F508del]; assay: Potentiation of CFTR F508 deletion mutant (unknown origin) expressed in CFBE41o- cells coexpressing HS-YFP assessed as increase in halide influx measuring HS-YFP quenching measured after acute treatment at 0.08 to 50 uM after 24 hrs in presence of forskolin by fluorescent method; settings: filed as opener, dose microM 0.08-50, time 24.0 hrs
Outline: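 Concentration-response on CFBE41o- cells co-expressing F508del-CFTR and HS-YFP, pre-incubated 24 h at 32°C to rescue maturation. Compound was added acutely over 80 nM–50 μM with forskolin. Controls were forskolin alone and VX-770 (1 μM). Activity was measured by HS-YFP quenching from halide influx.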

[6] = tested on: Cystic fibrosis transmembrane conductance regulator (Homo sapiens), P13569 [F508del]; assay: Corrector activity at CFTR F508del mutant (unknown origin) expressed in forskolin/VX-770-stimulated human CFBE41o- cells co-expressing HS-YFP assessed as increase in iodide influx measuring HS-YFP quenching at 2 to 10 uM incubated for 24 hrs by fluorescent method; settings: dose microM 2-10, time 24.0 hrs
Outline: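 CFBE41o- bronchial epithelial cells stably expressing F508del-CFTR and halide-sensitive YFP, incubated 24 h with compound at 2 and 10 μM, vehicle (DMSO), or VX-809 (1 μM) as positive control. F508del-CFTR activity at the plasma membrane was then read as the rate of HS-YFP quenching caused by iodide influx.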

[7] = tested on: Cystic fibrosis transmembrane conductance regulator (Homo sapiens), P13569 [F508del]; assay: Potentiation of CFTR F508 deletion mutant (unknown origin) expressed in CFBE41o- cells coexpressing HS-YFP assessed as increase in halide influx measuring HS-YFP quenching measured after acute treatment at 1 uM after 24 hrs in presence of forskolin and CFTR inhibitor-172 by fluorescent method

Cystic fibrosis transmembrane conductance regulator (Homo sapiens), P13569 [F508del], sequence (P13569 as listed by the source): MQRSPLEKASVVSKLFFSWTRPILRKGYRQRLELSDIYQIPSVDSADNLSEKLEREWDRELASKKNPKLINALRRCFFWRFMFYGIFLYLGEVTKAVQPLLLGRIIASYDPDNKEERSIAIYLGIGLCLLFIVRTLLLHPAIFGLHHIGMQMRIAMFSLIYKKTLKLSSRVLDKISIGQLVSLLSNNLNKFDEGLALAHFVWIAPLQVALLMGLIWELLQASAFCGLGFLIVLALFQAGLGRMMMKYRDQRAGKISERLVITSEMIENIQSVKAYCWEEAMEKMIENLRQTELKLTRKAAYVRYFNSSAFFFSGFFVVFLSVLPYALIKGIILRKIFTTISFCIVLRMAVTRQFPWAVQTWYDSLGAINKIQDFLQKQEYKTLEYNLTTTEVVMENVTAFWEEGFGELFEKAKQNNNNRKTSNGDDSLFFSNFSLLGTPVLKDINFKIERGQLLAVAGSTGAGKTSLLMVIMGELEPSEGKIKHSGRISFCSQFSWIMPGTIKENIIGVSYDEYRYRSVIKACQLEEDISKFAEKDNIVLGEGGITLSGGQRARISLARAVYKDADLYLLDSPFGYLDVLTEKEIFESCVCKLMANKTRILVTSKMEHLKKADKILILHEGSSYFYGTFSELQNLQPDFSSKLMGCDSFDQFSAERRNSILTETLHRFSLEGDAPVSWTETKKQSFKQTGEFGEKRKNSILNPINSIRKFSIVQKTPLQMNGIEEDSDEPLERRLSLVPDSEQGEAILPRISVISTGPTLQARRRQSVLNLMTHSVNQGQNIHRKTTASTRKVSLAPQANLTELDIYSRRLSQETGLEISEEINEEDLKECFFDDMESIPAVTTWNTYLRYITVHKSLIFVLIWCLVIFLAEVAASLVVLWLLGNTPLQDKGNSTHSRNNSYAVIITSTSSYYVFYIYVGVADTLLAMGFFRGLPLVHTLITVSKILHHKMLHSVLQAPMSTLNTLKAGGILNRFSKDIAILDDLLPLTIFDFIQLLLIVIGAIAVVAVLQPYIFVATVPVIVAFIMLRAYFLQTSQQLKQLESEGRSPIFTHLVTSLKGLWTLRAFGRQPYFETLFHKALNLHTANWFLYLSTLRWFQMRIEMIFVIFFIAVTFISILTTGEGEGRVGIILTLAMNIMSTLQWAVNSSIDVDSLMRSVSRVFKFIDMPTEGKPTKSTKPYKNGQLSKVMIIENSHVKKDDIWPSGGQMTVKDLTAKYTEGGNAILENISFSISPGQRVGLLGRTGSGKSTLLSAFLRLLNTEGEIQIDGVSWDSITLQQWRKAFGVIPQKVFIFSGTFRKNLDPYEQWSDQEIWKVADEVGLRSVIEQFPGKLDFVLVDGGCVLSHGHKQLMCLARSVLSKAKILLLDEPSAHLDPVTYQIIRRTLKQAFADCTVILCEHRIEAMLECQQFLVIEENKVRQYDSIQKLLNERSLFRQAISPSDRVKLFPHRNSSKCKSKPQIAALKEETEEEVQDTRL
Cystic fibrosis transmembrane conductance regulator, sequence (P13569 as listed by the source): as above

Row | Structure (SMILES) | Activity [6] | further results
1 | CCOC(=O)Cc1csc(N(CC)C(=O)c2ccc(I)cc2)n1 | inactive | Activity [1]: inactive; Activity [2]: Active; Emax [3]: 1.9; EC50 [4]: 3200 nM; Activity [5]: Active
2 | CCN(C(=O)c1ccc(Cl)cc1)c1nc(CC(=O)O)cs1 | inactive | 
3 | CCN(C(=O)c1cc(OC)c(OC)c(OC)c1)c1nc(CC(=O)O)cs1 | inactive | 
4 | CC(C)(C)c1cc(C(C)(C)C)c(NC(=O)c2c[nH]c3ccccc3c2=O)cc1O |  | Activity [7]: inactive
5 | CCOC(=O)Cc1csc(N(CC)C(=O)c2cc(OC)c(OC)c(OC)c2)n1 | inactive | 
6 | CCOC(=O)Cc1csc(NC(=O)c2ccc(Cl)cc2)n1 | inactive | 
7 | CCOC(=O)Cc1csc(N(CC)C(=O)c2ccc(Cl)cc2)n1 | inactive | Activity [1]: inactive; Activity [2]: Active; Emax [3]: 1.8; EC50 [4]: 1800 nM; Activity [5]: Active
8 | O=C(O)Cc1csc(NC(=O)c2ccc(I)cc2)n1 | inactive | 
9 | CCN(C(=O)c1ccc(I)cc1)c1nc(CC(=O)O)cs1 | inactive | 
10 | CCOC(=O)Cc1csc(NC(=O)c2ccc(I)cc2)n1 | inactive | 
11 | O=C(O)Cc1csc(NC(=O)c2ccc(Cl)cc2)n1 | inactive | 

The next lines start with results.

Row | Activity [6] | Structure (SMILES) | further results
12 | inactive | CCOC(=O)Cc1csc(N(CC)C(=O)c2ccccc2)n1 | 
13 | inactive | CCOC(=O)Cc1csc(NC(=O)c2ccccc2)n1 | 
14 | inactive | CCN(C(=O)c1ccccc1)c1nc(CC(=O)O)cs1 | 
15 | inactive | COc1cc(C(=O)Nc2nc(CC(=O)O)cs2)cc(OC)c1OC | 
16 | inactive | O=C(O)Cc1csc(NC(=O)c2ccccc2)n1 | 
17 | inactive | CCOC(=O)Cc1csc(NC(=O)c2cc(OC)c(OC)c(OC)c2)n1 | 
